{"source": "ChEMBL document CHEMBL4196017", "about": "“Design, synthesis and identification of silicon-containing HCV NS5A inhibitors with pan-genotype activity” (Eur J Med Chem, 2018)", "key": {"[1]": {"test": "Metabolic stability in human liver microsomes assessed as parent compound remaining at 0.2 uM preincubated for 5 mins followed by NADPH addition measured up to 60 mins by UPLC-MS/MS analysis", "type": "ADME, microsome", "settings": "read-out: Stability; call rule not given here", "how_it_was_run": "(§1)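 Pooled mouse, rat or human liver microsomes 0.2 mg/mL with 1 mM NADPH, 5 mM MgCl2, 100 mM potassium phosphate pH 7.4 and 0.2 µM compound; 5-min preincubation at 37 °C, NADPH start, sampled at 5, 15, 30, 60 min; ice-cold acetonitrile stop; UPLC-MS/MS; percent parent remaining at 60 min.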"}, "[2]": {"test": "Metabolic stability in rat liver microsomes assessed as parent compound remaining at 0.2 uM preincubated for 5 mins followed by NADPH addition measured up to 60 mins by UPLC-MS/MS analysis", "type": "ADME, microsome", "settings": "read-out: Stability", "how_it_was_run": "as §1"}, "[3]": {"test": "Efflux ratio of apparent permeability in human Caco2 cells after 90 mins by UPLC-MS/MS analysis", "type": "ADME, cell-based", "settings": "Caco-2", "how_it_was_run": "(§2)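 Caco-2 cells on Transwell inserts grown 21-23 days to TEER ≥200 Ω cm²; rinsed with warm HBSS, preincubated 30 min at 37 °C in 2% BSA with or without inhibitor; compound in 2% BSA added apical or basolateral, 90 min at 37 °C; receiver sampled, UPLC-MS/MS; duplicate; Papp calculated.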"}, "[4]": {"test": "Apparent permeability from basolateral to apical side in human Caco2 cells after 90 mins by UPLC-MS/MS analysis", "type": "ADME, cell-based", "settings": "Caco-2", "how_it_was_run": "as §2"}, "[5]": {"test": "Cmax in beagle dog at 2 mg/kg, po administered as single dose by UPLC-MS/MS analysis", "type": "ADME, organism-based, Canis lupus familiaris", "design": "dose 2 mg/kg, route oral", "settings": "in vivo"}, "Cytochrome P450 3A4 [6]": {"biological_target": "T1, Cytochrome P450 3A4 (Homo sapiens, UniProt P08684)", "T1 sequence (P08684 whole entry)": "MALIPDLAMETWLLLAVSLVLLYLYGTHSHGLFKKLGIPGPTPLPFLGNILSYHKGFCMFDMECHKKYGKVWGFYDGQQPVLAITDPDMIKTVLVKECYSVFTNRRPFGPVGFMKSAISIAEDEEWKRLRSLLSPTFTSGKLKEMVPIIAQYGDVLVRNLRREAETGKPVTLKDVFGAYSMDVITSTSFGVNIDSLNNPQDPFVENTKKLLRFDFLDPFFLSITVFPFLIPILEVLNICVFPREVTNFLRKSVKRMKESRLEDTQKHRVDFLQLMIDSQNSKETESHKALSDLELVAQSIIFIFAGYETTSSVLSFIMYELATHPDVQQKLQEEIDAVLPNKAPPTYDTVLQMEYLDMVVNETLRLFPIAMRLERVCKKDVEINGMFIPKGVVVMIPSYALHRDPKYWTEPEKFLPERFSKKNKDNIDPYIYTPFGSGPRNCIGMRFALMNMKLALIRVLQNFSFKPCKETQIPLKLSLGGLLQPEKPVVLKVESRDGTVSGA", "test": "Inhibition of CYP3A4 in human liver microsomes at 1 to 10 uM using midazolam as substrate preincubated for 5 mins followed by NADPH addition measured after 30 mins by UPLC-MS/MS analysis relative to control", "type": "ADME", "settings": "0.5 h"}, "hERG (KCNH2)": {"biological_target": "hERG (KCNH2) (Homo sapiens, UniProt Q12809)", "sequence (Q12809 whole entry)": "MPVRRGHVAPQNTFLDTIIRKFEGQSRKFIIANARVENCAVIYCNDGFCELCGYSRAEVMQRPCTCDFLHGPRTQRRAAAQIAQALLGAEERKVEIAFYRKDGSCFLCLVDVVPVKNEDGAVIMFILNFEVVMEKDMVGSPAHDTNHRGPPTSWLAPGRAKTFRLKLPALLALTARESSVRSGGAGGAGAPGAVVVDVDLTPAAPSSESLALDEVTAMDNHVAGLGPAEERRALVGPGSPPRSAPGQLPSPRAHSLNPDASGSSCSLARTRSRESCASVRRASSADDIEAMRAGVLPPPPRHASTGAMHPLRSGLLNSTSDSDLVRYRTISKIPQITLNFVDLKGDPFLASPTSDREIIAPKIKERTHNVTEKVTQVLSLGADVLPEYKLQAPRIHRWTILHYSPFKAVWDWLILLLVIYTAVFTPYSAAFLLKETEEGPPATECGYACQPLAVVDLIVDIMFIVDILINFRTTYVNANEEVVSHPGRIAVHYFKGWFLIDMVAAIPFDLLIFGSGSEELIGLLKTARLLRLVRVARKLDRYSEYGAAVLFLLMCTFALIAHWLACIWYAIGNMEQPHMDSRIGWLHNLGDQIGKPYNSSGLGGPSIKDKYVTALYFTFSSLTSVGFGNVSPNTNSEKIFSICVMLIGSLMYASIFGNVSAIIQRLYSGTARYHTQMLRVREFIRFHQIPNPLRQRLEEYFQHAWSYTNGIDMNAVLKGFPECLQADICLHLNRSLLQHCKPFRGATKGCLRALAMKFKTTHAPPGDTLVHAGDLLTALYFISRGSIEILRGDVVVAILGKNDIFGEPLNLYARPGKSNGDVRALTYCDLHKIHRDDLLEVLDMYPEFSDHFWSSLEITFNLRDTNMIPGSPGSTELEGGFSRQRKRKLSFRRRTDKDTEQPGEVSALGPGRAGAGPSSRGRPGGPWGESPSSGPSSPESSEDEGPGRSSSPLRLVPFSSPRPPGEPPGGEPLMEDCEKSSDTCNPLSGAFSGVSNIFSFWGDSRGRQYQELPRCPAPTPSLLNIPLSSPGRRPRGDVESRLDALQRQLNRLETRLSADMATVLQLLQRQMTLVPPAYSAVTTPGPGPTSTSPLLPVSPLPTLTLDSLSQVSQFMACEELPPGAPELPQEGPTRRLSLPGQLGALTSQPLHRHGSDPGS", "test": "Inhibition of human ERG assessed as reduction in peak tail current at 10 uM at holding potential of -80 mV by patch clamp method relative to control", "how_it_was_run": "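Whole-cell patch clamp, room temperature; hold -80 mV, 2 s +50 mV depolarization then 3 s -50 mV repolarization every 30 s; peak tail current referenced to initial 50 ms step to -50 mV; 3 min vehicle stabilization, then test solution until stable (<5% over ~5 sweeps) or 6 min max; mean ± SD, n = 3.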"}, "[7]": {"test": "Protein binding in human plasma at 10 uM after 6 hrs by UPLC-MS/MS based equilibrium dialysis method", "type": "ADME, cell-free", "settings": "read-out: PPB (converted)", "how_it_was_run": "(§3)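 Equilibrium dialysis: plasma (pH 7.4) preincubated 15 min at 37 °C, spiked with compound at 1 or 10 µM (0.5% DMSO final); dialysed against 100 mM phosphate buffer pH 7.4, 6 h at 37 °C, 100 rpm; donor and receiver samples analysed by UPLC-MS/MS.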"}, "[8]": {"test": "Protein binding in dog plasma at 10 uM after 6 hrs by UPLC-MS/MS based equilibrium dialysis method", "type": "ADME, cell-free, Canis lupus familiaris", "settings": "read-out: PPB (converted)", "how_it_was_run": "as §3"}, "Cytochrome P450 3A4 [9]": {"biological_target": "T1, Cytochrome P450 3A4", "test": "Inhibition of CYP3A4 in human liver microsomes at 1 to 10 uM using nifedipine as substrate preincubated for 5 mins followed by NADPH addition measured after 30 mins by UPLC-MS/MS analysis relative to control", "type": "ADME", "settings": "0.5 h"}, "[10]": {"test": "Protein binding in mouse plasma at 1 uM after 6 hrs by UPLC-MS/MS based equilibrium dialysis method", "type": "ADME, cell-free", "settings": "read-out: PPB (converted)", "how_it_was_run": "as §3"}, "[11]": {"test": "AUC (0 to t) in mouse at 10 mg/kg, ig administered as single dose by UPLC-MS/MS analysis", "type": "ADME, organism-based", "settings": "in vivo, po", "how_it_was_run": "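Adult male mice (12 h light-dark, 22 °C, 55% humidity) fasted 12 h with free water, then given a single 10 mg/kg intragastric dose; plasma concentrations by UPLC-MS/MS; PK parameters calculated by software.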"}, "Cytochrome P450 2B6": {"biological_target": "T2, Cytochrome P450 2B6 (Homo sapiens, UniProt P20813)", "T2 sequence (P20813 whole entry)": "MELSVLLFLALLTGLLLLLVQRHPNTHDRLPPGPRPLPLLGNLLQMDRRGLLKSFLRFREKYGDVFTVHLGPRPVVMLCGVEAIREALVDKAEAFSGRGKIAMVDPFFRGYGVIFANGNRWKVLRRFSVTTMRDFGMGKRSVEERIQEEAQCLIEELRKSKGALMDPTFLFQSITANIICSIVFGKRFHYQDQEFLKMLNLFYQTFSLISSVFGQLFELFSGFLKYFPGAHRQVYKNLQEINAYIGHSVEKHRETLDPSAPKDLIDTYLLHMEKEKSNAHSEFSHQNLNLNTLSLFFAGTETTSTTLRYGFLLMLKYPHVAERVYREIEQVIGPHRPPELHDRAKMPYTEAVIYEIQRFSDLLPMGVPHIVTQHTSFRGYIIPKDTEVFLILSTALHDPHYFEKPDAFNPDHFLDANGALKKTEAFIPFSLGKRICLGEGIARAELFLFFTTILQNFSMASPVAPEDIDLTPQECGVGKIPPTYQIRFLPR", "test": "Inhibition of CYP2B6 in human liver microsomes at 1 to 10 uM using bupropion hydrochloride as substrate preincubated for 5 mins followed by NADPH addition measured after 30 mins by UPLC-MS/MS analysis relative to control", "type": "ADME", "settings": "0.5 h"}, "Cytochrome P450 2D6": {"biological_target": "Cytochrome P450 2D6 (Homo sapiens, UniProt P10635)", "sequence (P10635 whole entry)": "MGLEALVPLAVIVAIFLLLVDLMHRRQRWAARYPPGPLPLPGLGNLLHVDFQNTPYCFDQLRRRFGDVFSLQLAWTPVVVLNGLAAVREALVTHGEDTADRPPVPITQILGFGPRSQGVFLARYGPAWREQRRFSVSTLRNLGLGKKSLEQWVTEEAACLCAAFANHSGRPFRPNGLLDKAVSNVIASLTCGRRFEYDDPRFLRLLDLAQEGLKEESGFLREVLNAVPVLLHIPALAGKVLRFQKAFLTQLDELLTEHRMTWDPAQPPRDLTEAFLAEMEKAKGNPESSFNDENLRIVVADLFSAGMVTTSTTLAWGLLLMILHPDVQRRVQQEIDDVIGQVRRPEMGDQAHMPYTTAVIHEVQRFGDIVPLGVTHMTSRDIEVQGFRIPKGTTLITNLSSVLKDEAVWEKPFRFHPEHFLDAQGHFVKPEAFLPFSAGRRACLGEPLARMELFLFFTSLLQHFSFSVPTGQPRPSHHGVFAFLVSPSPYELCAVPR", "test": "Inhibition of CYP2D6 in human liver microsomes at 1 to 10 uM using dextromethorphan as substrate preincubated for 5 mins followed by NADPH addition measured after 30 mins by UPLC-MS/MS analysis relative to control", "type": "ADME", "settings": "0.5 h"}, "[12]": {"test": "Protein binding in dog plasma at 1 uM after 6 hrs by UPLC-MS/MS based equilibrium dialysis method", "type": "ADME, cell-free, Canis lupus familiaris", "settings": "read-out: PPB (converted)", "how_it_was_run": "as §3"}, "Cytochrome P450 1A2": {"biological_target": "T3, Cytochrome P450 1A2 (Homo sapiens, UniProt P05177)", "T3 sequence (P05177 whole entry)": "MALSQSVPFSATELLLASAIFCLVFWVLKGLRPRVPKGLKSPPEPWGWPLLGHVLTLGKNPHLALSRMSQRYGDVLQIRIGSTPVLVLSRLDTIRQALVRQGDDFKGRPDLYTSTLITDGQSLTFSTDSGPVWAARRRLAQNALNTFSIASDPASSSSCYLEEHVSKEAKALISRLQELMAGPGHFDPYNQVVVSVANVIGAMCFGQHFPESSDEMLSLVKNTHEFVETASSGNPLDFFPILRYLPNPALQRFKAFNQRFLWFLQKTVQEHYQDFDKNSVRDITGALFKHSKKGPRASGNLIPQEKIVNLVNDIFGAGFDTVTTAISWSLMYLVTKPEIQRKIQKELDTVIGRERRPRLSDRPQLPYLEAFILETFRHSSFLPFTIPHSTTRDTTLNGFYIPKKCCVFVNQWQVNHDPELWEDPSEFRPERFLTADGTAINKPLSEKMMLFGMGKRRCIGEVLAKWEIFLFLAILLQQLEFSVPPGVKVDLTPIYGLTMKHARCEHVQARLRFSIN", "test": "Inhibition of CYP1A2 in human liver microsomes at 1 to 10 uM using phenacetin as substrate preincubated for 5 mins followed by NADPH addition measured after 30 mins by UPLC-MS/MS analysis relative to control", "type": "ADME", "settings": "0.5 h"}}, "data": [{"smiles": "COC(=O)N[C@H](C(=O)N1CCC[C@H]1C(=O)Nc1ccc([C@@H]2CC[C@@H](c3ccc(NC(=O)[C@@H]4CCCN4C(=O)[C@@H](NC(=O)OC)C(C)C)cc3)N2c2ccc(C(C)(C)C)cc2)cc1)C(C)C", "note": "[OMBITASVIR]", "values": [{"measurement": "remaining at 1 h, 0.2 µM", "setting": "[1]", "value": 96.2, "unit": "%"}, {"measurement": "remaining at 1 h, 0.2 µM", "setting": "[2]", "value": 101, "unit": "%"}, {"measurement": "efflux ratio at 1.5 h", "setting": "[3]", "value": 6.7}, {"measurement": "Papp B→A at 1.5 h", "setting": "[4]", "value": 0.54, "unit": "×10⁻⁶ cm/s"}, {"measurement": "Cmax", "setting": "[5]", "value": 15.7, "unit": "ng/mL"}, {"measurement": "inhibition (INH)", "setting": "Cytochrome P450 3A4 [6]", "value": "Not Active"}, {"measurement": "inhibition at 10 µM", "setting": "hERG (KCNH2)", "value": 1.8, "unit": "%"}, {"measurement": "fraction unbound at 6 h, 10 µM", "setting": "[7]", "value": "4e-05"}, {"measurement": "fraction unbound at 6 h, 10 µM", "setting": "[8]", "value": "1e-05"}, {"measurement": "inhibition (INH)", "setting": "Cytochrome P450 3A4 [9]", "value": "Not Active"}, {"measurement": "fraction unbound at 6 h, 1 µM", "setting": "[10]", "value": "4e-05"}, {"measurement": "AUC(0-t)", "setting": "[11]", "value": 6480, "unit": "ng·h/mL"}, {"measurement": "inhibition (INH)", "setting": "Cytochrome P450 2B6", "value": "Not Active"}, {"measurement": "inhibition (INH)", "setting": "Cytochrome P450 2D6", "value": "Not Active"}, {"measurement": "fraction unbound at 6 h, 1 µM", "setting": "[12]", "value": "2e-05"}, {"measurement": "inhibition (INH)", "setting": "Cytochrome P450 1A2", "value": "Not Active"}]}, {"smiles": "CC[Si](CC)(CC)c1ccc(N2[C@H](c3ccc(NC(=O)[C@@H]4CCCN4C(=O)[C@@H](NC(=O)OC)C(C)C)cc3)CC[C@H]2c2ccc(NC(=O)[C@@H]3CCCN3C(=O)[C@@H](NC(=O)OC)C(C)C)cc2)cc1", "values": [{"measurement": "remaining at 1 h, 0.2 µM", "setting": "[1]", "value": 85.6, "unit": "%"}, {"measurement": "remaining at 1 h, 0.2 µM", "setting": "[2]", "value": 98, "unit": "%"}, {"measurement": "efflux ratio at 1.5 h", "setting": "[3]", "value": 0.8}, {"measurement": "Papp B→A at 1.5 h", "setting": "[4]", "value": 0.05, "unit": "×10⁻⁶ cm/s"}, {"measurement": "Cmax", "setting": "[5]", "value": 29.2, "unit": "ng/mL"}, {"measurement": "inhibition (INH)", "setting": "Cytochrome P450 3A4 [6]", "value": "Not Active"}, {"measurement": "inhibition at 10 µM", "setting": "hERG (KCNH2)", "value": 8.7, "unit": "%"}, {"measurement": "fraction unbound at 6 h, 10 µM", "setting": "[7]", "value": "8e-05"}, {"measurement": "fraction unbound at 6 h, 10 µM", "setting": "[8]", "value": "6e-05"}, {"measurement": "inhibition (INH)", "setting": "Cytochrome P450 3A4 [9]", "value": "Not Active"}, {"measurement": "fraction unbound at 6 h, 1 µM", "setting": "[10]", "value": "8e-05"}, {"measurement": "AUC(0-t)", "setting": "[11]", "value": 3040, "unit": "ng·h/mL"}, {"measurement": "inhibition (INH)", "setting": "Cytochrome P450 2B6", "value": "Not Active"}, {"measurement": "inhibition (INH)", "setting": "Cytochrome P450 2D6", "value": "Not Active"}, {"measurement": "fraction unbound at 6 h, 1 µM", "setting": "[12]", "value": "4e-05"}, {"measurement": "inhibition (INH)", "setting": "Cytochrome P450 1A2", "value": "Not Active"}]}]}
